Test results reported in ChEMBL document CHEMBL1132163 (Bioorg Med Chem Lett, 1999).

Legend:
[1] = molecular target: T1, Cyclin-dependent kinase 1 (Homo sapiens, UniProt P06493); assay: Inhibition of cyclin-dependent kinase 1 (CDK1) (Not active)
[2] = molecular target: T1, Cyclin-dependent kinase 1; assay: Inhibitory activity against cyclin-dependent kinase 1 (CDK1) was determined
[3] = Inhibition of human bladder carcinoma T24 cell proliferation; format: functional, cell-based, T-24
Outline: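 T24 cells seeded 1.5 x 10^3/well, attached overnight (16-18h), washed with serum-free medium, exposed to serial drug dilutions 4-5 days (≥2-3 control divisions); duplicates per concentration. Fixed 3.3% glutaraldehyde, methylene blue 0.05% stain, eluted 3% HCl, OD 665nm.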

[4] = molecular target: Protein kinase C alpha type (Homo sapiens, UniProt P17252); assay: Inhibition of Protein kinase C alpha
[5] = molecular target: cAMP-dependent protein kinase (PKA) (Homo sapiens, UniProt P22694+P17612+P22612); assay: Inhibition of Protein kinase A; format: protein assay
[6] = molecular target: T2, Epidermal growth factor receptor (Homo sapiens, UniProt P00533); assay: Inhibit of epidermal growth factor receptor (EGFR)
[7] = molecular target: T2, Epidermal growth factor receptor; assay: Inhibition of epidermal growth factor receptor (EGFR) (inactive)

T1 sequence (P06493 whole entry): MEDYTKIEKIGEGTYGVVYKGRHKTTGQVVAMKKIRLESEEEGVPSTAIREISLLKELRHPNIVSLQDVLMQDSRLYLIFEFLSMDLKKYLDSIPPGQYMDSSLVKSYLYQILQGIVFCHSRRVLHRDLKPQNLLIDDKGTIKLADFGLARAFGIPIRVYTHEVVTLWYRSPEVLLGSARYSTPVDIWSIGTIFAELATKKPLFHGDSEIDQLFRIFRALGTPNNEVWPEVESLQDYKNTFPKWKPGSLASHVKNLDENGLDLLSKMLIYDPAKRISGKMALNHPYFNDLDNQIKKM
T2 sequence (P00533 whole entry): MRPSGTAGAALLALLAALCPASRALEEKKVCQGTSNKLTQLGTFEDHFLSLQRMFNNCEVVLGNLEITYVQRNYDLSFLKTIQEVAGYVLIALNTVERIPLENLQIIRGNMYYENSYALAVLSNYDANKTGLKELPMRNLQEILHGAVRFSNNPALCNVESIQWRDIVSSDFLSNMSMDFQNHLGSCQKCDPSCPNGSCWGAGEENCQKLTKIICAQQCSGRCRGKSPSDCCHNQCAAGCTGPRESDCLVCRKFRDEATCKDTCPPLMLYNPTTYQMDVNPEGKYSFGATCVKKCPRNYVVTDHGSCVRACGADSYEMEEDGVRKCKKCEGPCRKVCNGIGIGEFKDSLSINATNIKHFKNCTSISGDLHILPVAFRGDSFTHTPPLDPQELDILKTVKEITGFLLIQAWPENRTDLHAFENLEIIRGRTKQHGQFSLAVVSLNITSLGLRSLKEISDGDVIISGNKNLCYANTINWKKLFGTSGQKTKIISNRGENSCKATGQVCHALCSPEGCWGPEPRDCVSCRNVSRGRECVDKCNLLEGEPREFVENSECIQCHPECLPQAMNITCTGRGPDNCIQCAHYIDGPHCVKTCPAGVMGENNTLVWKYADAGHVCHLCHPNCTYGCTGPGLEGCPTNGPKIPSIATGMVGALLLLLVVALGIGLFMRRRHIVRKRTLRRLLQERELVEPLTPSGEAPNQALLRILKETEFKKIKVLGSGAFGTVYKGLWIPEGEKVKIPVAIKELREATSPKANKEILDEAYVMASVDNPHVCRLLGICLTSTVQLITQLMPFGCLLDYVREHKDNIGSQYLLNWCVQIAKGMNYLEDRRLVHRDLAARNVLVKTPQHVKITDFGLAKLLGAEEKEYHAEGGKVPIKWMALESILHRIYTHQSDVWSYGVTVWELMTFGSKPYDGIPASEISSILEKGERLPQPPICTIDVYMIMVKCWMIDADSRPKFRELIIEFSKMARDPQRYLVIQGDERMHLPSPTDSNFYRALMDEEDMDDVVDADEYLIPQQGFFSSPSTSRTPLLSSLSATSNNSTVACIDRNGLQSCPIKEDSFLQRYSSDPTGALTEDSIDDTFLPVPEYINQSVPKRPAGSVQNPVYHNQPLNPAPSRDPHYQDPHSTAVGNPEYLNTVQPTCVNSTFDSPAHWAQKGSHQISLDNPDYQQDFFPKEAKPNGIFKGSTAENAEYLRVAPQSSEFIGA

Row | SMILES | IC50 [2] | further results
1 | CCn1cnc2c(Nc3cccc(C(F)(F)F)c3)nc(NCCO)nc21 | – | IC50 [1]: Not Active
2 | CCn1cnc2c(Nc3ccc(F)cc3)nc(NCCO)nc21 | 380 nM | –
3 | CCn1cnc2c(Nc3cccc(C#N)c3)nc(NCCN)nc21.Cl | 560 nM | IC50 ([3]; Homo sapiens, T-24): 5240 nM; IC50 [4]: 78000 nM; IC50 [5]: > 500000 nM; IC50 [6]: > 10000 nM
4 | CCn1cnc2c(Nc3cccc(C(F)(F)F)c3)nc(NCCN)nc21 | 700 nM | –
5 | CCn1cnc2c(Nc3cccc(C#N)c3)nc(NCCO)nc21 | – | IC50 [1]: Not Active
6 | CCn1cnc2c(Nc3cccc(Cl)c3)nc(N[C@@H]3CCCC[C@@H]3N)nc21 (stereo in doubt) | 31 nM | –
7 | CCn1cnc2c(Nc3cccc(C(F)(F)F)c3)nc(N[C@H]3CC[C@@H](N)CC3)nc21 | 290 nM | –
8 | CCn1cnc2c(Nc3cccc(Cl)c3)nc(NCCO)nc21 | 330 nM | IC50 ([3]; Homo sapiens, T-24): 17500 nM
9 | CCn1cnc2c(Nc3cccc(F)c3)nc(NCCN)nc21 [listing 1 of 2 here] | 600 nM | –
10 | CCn1cnc2c(Nc3cccc(C#N)c3)nc(NCCN)nc21 | 560 nM | –
11 | CCn1cnc2c(Nc3cccc(C#N)c3)nc(N[C@H]3CC[C@@H](N)CC3)nc21 | 350 nM | –
12 | CCn1cnc2c(Nc3ccc(F)cc3)nc(NCCN)nc21 [listing 1 of 2 here] | 450 nM | –
13 | CCn1cnc2c(Nc3cccc(C(F)(F)F)c3)nc(NCCN)nc21.Cl | 700 nM | IC50 ([3]; Homo sapiens, T-24): 6080 nM; IC50 [4]: 50000 nM; IC50 [5]: 500000 nM; IC50 [6]: > 10000 nM
14 | CCn1cnc2c(Nc3cccc(F)c3)nc(NCCN)nc21 [listing 2 of 2 here] | 600 nM | IC50 ([3]; Homo sapiens, T-24): 6500 nM
15 | CCn1cnc2c(Nc3cccc(F)c3)nc(N[C@H]3CC[C@@H](N)CC3)nc21 | 350 nM | –
16 | CCn1cnc2c(Nc3cccc(Cl)c3)nc(N[C@H]3CC[C@@H](O)CC3)nc21 | – | IC50 ([3]; Homo sapiens, T-24): 830 nM
17 | CCn1cnc2c(Nc3cccc(C(F)(F)F)c3)nc(N[C@@H]3CCCC[C@@H]3N)nc21 | 310 nM | –
18 | CCn1cnc2c(Nc3cccc(C#N)c3)nc(N[C@@H]3CCCC[C@@H]3N)nc21 | 350 nM | –
19 | CCn1cnc2c(Nc3ccc(F)cc3)nc(NCCN)nc21 [listing 2 of 2 here] | 450 nM | IC50 ([3]; Homo sapiens, T-24): 8300 nM
20 | CCn1cnc2c(Nc3cccc(OC)c3)nc(NCCO)nc21 | 1000 nM | –
21 | CCn1cnc2c(Nc3cccc(F)c3)nc(N[C@@H]3CCCC[C@@H]3N)nc21 | 250 nM | –
22 | CCn1cnc2c(Nc3cccc(F)c3)nc(NCCO)nc21 | 440 nM | –
23 | CCn1cnc2c(Nc3ccc(OC)cc3)nc(NCCN)nc21 | 550 nM | –
24 | CCn1cnc2c(Nc3cccc(Cl)c3)nc(N[C@@H]3CCCC[C@@H]3N)nc21 (stereo in doubt; 13) | 25 nM | IC50 ([3]; t-24): 480 nM; IC50 [4]: 13500 nM; IC50 [5]: 150000 nM; IC50 [6]: 5100 nM
25 | CCn1cnc2c(Nc3cccc(OC)c3)nc(N[C@H]3CC[C@@H](N)CC3)nc21 | 340 nM | –
26 | CCn1cnc2c(Nc3cccc(OC)c3)nc(NCCN)nc21 | 550 nM | IC50 ([3]; Homo sapiens, T-24): 9900 nM
27 | CCn1cnc2c(Nc3cccc(Cl)c3)nc(N[C@@H]3CCCC[C@@H]3N)nc21 (stereo in doubt; 12) | 110 nM | IC50 ([3]; t-24): 1350 nM; IC50 [4]: 30000 nM; IC50 [5]: 335000 nM; IC50 [6]: 2000 nM

The next lines start with results.

Row | IC50 [2] | SMILES | further results
28 | 150 nM | CCn1cnc2c(Nc3cccc(F)c3)nc(N[C@H]3CC[C@H](N)CC3)nc21 | –
29 | 32 nM | CCn1cnc2c(Nc3cccc(F)c3)nc(N[C@H]3CC[C@H](O)CC3)nc21 | –
30 | 100 nM | CCn1cnc2c(Nc3ccc(F)cc3)nc(N[C@H]3CC[C@@H](N)CC3)nc21 | –
31 | 140 nM | CCn1cnc2c(Nc3cccc(C(F)(F)F)c3)nc(N[C@H]3CC[C@H](N)CC3)nc21 | –
32 | 31 nM | CCn1cnc2c(Nc3ccc(F)cc3)nc(N[C@H]3CC[C@H](N)CC3)nc21 | –
33 | 40 nM | CCn1cnc2c(Nc3ccc(F)cc3)nc(N[C@H]3CC[C@H](O)CC3)nc21 | –
34 | 160 nM | CCn1cnc2c(Nc3cccc(OC)c3)nc(N[C@H]3CC[C@H](N)CC3)nc21 | –
35 | 85 nM | CCn1cnc2c(Nc3cccc(C#N)c3)nc(N[C@H]3CC[C@H](N)CC3)nc21 | –
36 | 90 nM | CCn1cnc2c(Nc3cccc(OC)c3)nc(N[C@H]3CC[C@H](O)CC3)nc21 | –
37 | 120 nM | CCn1cnc2c(Nc3cccc(Cl)c3)nc(N[C@H]3CCC[C@@H](N)C3)nc21 | IC50 ([3]; Homo sapiens, T-24): 1500 nM; IC50 [4]: 6000 nM; IC50 [5]: 150000 nM
38 | 150 nM | CCn1cnc2c(Nc3ccc(F)cc3)nc(N[C@@H]3CCCC[C@@H]3N)nc21 | –
39 | 230 nM | CCn1cnc2c(Nc3cccc(OC)c3)nc(N[C@@H]3CCCC[C@@H]3N)nc21 | –
40 | 39 nM | CCn1cnc2c(Nc3cccc(Cl)c3)nc(N3CCCCC3CO)nc21 (stereo not drawn) | IC50 ([3]; Homo sapiens, T-24): 3650 nM
41 | 30 nM | CCn1cnc2c(Nc3cccc(Cl)c3)nc(N[C@H]3CC[C@H](O)CC3)nc21 | –
42 | 28 nM | CCn1cnc2c(Nc3cccc(C#N)c3)nc(N[C@H]3CC[C@H](O)CC3)nc21 | –
43 | 28 nM | CCn1cnc2c(Nc3cccc(C(F)(F)F)c3)nc(N[C@H]3CC[C@H](O)CC3)nc21 | –
44 | 39 nM | CCn1cnc2c(Nc3cccc(Cl)c3)nc(N[C@H]3CC[C@@H](N)CC3)nc21 (stereo in doubt; 15) | IC50 ([3]; Homo sapiens, T-24): 540 nM
45 | 140 nM | CCn1cnc2c(Nc3cccc(Cl)c3)nc(N[C@H]3CC[C@@H](N)CC3)nc21 (stereo in doubt) | –
46 | 41 nM | CCn1cnc2c(Nc3cccc(Cl)c3)nc(N3CCC[C@@H]3CN)nc21 | IC50 ([3]; Homo sapiens, T-24): 2350 nM
47 | 39 nM | CCn1cnc2c(Nc3cccc(Cl)c3)nc(N[C@H]3CC[C@H](N)CC3)nc21 | –
48 | 80 nM | CCn1cnc2c(Nc3cccc(Cl)c3)nc(N3CCC[C@@H]3CO)nc21 | IC50 ([3]; Homo sapiens, T-24): 6710 nM; IC50 [4]: 38500 nM; IC50 [7]: Not Active; IC50 [5]: > 500000 nM
49 | 80 nM | CCn1cnc2c(Nc3cccc(Cl)c3)nc(NCCN)nc21 | IC50 ([3]; Homo sapiens, T-24): 3160 nM; IC50 [4]: 31500 nM; IC50 [5]: 180000 nM; IC50 [6]: > 100000 nM
